Rows were chosen to be rich in hits. Some 3.1% of all compounds tested hit in one or more screens of this group.
GSIS activator = primary screen for activators of insulin secretion dependent on glucose, INS-1E cells, GLuc reporter luminescence; INS-1E GLuc reporter insulin secretion, 2-3 h; activation, % at 16.6 µM; 0.61% of 370,000 active;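 active = lowest replicate activation of at least 40%, so every replicate reaches that level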
Ecoli rRNA inh = selective bacterial rRNA inhibition in E. coli; E. coli WT GFP vs humanized-ribosome RFP mutants, fluorescence, 24 h; active compounds read low; DMSO median 0, no signal -100; GFP signal change (wild-type ribosome), % (no concentration beside the values); 1.6% of 350,000 active;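 active = significant combined selectivity score with lowered wild-type GFP, culture density cut under 30%, mutant RFP and density less affected; inactive = any of these conditions unmet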
HIV Env fusion = blocks HIV Env-driven cell-cell fusion; HeLa-JRFL Env/CEM21 cell fusion, luciferase; inhibition, % at 12.3 µM; 1.1% of 360,000 active;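 active = mean replicate inhibition score of at least 50 and every replicate individually at or above 50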
miR-122 sensor = blocks miR-122 activity in Huh7 sensor cells | 0.3% of 340,000 active | Huh7 miR-122 Renilla luciferase sensor, 48 h; neutral wells = 0, positive control = 100 | activation (reporter increase), % at 12.5 µM;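 active = mean replicate activation score at least 90 and every replicate individually at or above 90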;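 note: higher luciferase means less miR-122 activity so hits act as miR-122 inhibitors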
Cneo AK release = causes C. neoformans cell lysis. adenylate kinase release luminescence, 4 h; normalised: neutral wells 0, clomiphene wells 100. lysis activity, % at 15 µM. 0.2% of 360,000 active. AID 651654;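 active = mean lysis activity across replicates of at least 80%, whatever share of replicates individually reach that level; inactive = mean lysis activity below 80%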
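Test system: log-phase Cryptococcus neoformans yeast cells. Input: 5 × 10^6 yeast cells/mL. Medium: fresh YPD growth medium. Doses: single dose. Incubation: static 4 h at 37 °C with compound, 1 h detection. Measured by: luminescent adenylate kinase detection reagent. Read-out: signal increase indicating cell lysis. Benchmarks: Clomiphene.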
F508del corr = CFTR F508del correction in bronchial cells. CFBE cells, YFP halide quenching; stimulated with forskolin plus potentiator P3; % fluorescence drop versus neutral controls. activity (quench increase), % at 7.58 µM. 0.36% of 350,000 active. AID 720511;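 active = mean added fluorescence quench of at least 8% versus neutral control, with both replicates also reaching 8%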;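 note: cells transiently co-express mutant CFTR-F508del with the halide-sensitive YFP; corrector assay measuring rescue of mutant channel to the surface after 24 h compound exposure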
Numbers stand for hits; [ ] = remark or other dose.

Results for C[C@@H]1CCCCO[C@@H](CN(C)C(=O)C2CCCCC2)[C@H](C)CN([C@@H](C)CO)C(=O)c2cc(NC(=O)Cc3ccccc3)ccc2O1 ?
GSIS activator: inactive; Ecoli rRNA inh: inactive; HIV Env fusion: inactive; miR-122 sensor: inactive; Cneo AK release: inactive; F508del corr: inactive

Results for COc1ccc(-c2ccc(C#N)c(SCC(=O)NCc3ccco3)n2)cc1OC ?
GSIS activator: 50.6; Ecoli rRNA inh: inactive; HIV Env fusion: inactive; miR-122 sensor: inactive; Cneo AK release: inactive; F508del corr: inactive

How did CO[C@@H]1CN(C)C(=O)c2cc(NS(=O)(=O)CC(F)(F)F)ccc2OC[C@@H](C)N(Cc2nccs2)C[C@@H]1C do in these assays?
GSIS activator: inactive; Ecoli rRNA inh: inactive; HIV Env fusion: inactive; Cneo AK release: inactive; F508del corr: inactive

What do the screens show for `CCCCn1c(O)c(/C=C2\C=NN=C2c2ccccc2)sc1=S`?
GSIS activator: 119; miR-122 sensor: inactive; Cneo AK release: inactive

What do the screens show for `S=C1NC[C@H](c2ccccc2)N1CCCCC1CCCCC1`?
GSIS activator: inactive; Ecoli rRNA inh: inactive; HIV Env fusion: inactive; miR-122 sensor: inactive; Cneo AK release: inactive; F508del corr: inactive

What do the screens show for `CCOC(=O)C1CCCN(C(=S)Nc2ccc(Nc3ccccc3)cc2)C1` (centres undefined)?
GSIS activator: inactive; Ecoli rRNA inh: -30; HIV Env fusion: inactive; miR-122 sensor: inactive; Cneo AK release: inactive; F508del corr: inactive

What do the screens show for `N=c1c2c(-c3ccccc3)c(-c3ccccc3)n(Cc3ccco3)c2ncn1CCCN1CCOCC1`?
GSIS activator: inactive; Ecoli rRNA inh: inactive; HIV Env fusion: 75; F508del corr: inactive

What do the screens show for `COc1cccc(NC(=O)CSc2nc3c(sc4ccccc43)c(=O)n2CCCN2CCCC2)c1`?
GSIS activator: inactive; Ecoli rRNA inh: inactive; HIV Env fusion: inactive; miR-122 sensor: inactive; Cneo AK release: inactive; F508del corr: inactive

How did S=c1[nH]cc(-c2ccccc2)n1-c1cccc(Cl)c1 do in these assays?
HIV Env fusion: 70

Results for CC1(C)C(=O)C2(CCCCC2)C(=O)OC1c1cccn1-c1ccc([N+](=O)[O-])cc1 (centres undefined) ?
GSIS activator: inactive; Ecoli rRNA inh: inactive; HIV Env fusion: 72

What do the screens show for `CCCCCCn1c(O)c(/C=C2\C=NN=C2c2ccccc2)sc1=S`?
GSIS activator: 164; HIV Env fusion: inactive

What do the screens show for `Cc1cc(OCc2cc(C(=O)N3CCC(Oc4cccnc4)CC3)no2)cc(C)c1Cl`?
GSIS activator: inactive; Ecoli rRNA inh: inactive; HIV Env fusion: 67; miR-122 sensor: inactive; Cneo AK release: inactive; F508del corr: inactive

What do the screens show for `CC(=O)N1C[C@@H]2C(c3ccc(Br)cc3)[C@H](C1)N2Cc1ccc(F)cc1` (some centres undefined)?
GSIS activator: inactive; Ecoli rRNA inh: inactive

How did CC1(C(=O)NS(=O)(=O)c2ccc3c(c2)CCO3)CCN1C(=O)c1ccccc1CCc1ccccc1 (centres undefined) do in these assays?
Ecoli rRNA inh: -20.2; HIV Env fusion: inactive; miR-122 sensor: inactive; Cneo AK release: inactive; F508del corr: inactive

How did CC1CCN(C(=O)C2COc3ccccc3O2)CC1 (centres undefined) do in these assays?
GSIS activator: inactive; Ecoli rRNA inh: inactive; Cneo AK release: inactive; F508del corr: 16

Results for CN(C)CCCC1Sc2ccccc2Sc2ccccc21 (centres undefined) ?
Ecoli rRNA inh: -46; HIV Env fusion: inactive; F508del corr: inactive

How did c1ccc(-c2nc3cccnc3nc2-c2ccccc2)cc1 do in these assays?
GSIS activator: inactive; Ecoli rRNA inh: -23.5; HIV Env fusion: inactive; F508del corr: inactive

Results for C[C@H](CO)N1C[C@H](C)[C@H](CN(C)Cc2ccccc2)OCCCC[C@H](C)Oc2ccc(NC(=O)Nc3cccc4ccccc34)cc2C1=O ?
GSIS activator: inactive; Ecoli rRNA inh: inactive; HIV Env fusion: 113.8[16.7 µM]; miR-122 sensor: inactive; Cneo AK release: inactive; F508del corr: inactive

How did CCOC(=O)N1CCN(S(=O)(=O)c2ccc(C(=O)Nc3sc4c(c3C(N)=O)CC(C)(C)NC4(C)C)cc2)CC1 do in these assays?
GSIS activator: inactive; Ecoli rRNA inh: inactive; HIV Env fusion: inactive; F508del corr: inactive

Results for C[C@H](CO)N1C[C@H](C)[C@H](CN(C)Cc2ccc(C(F)(F)F)cc2)Oc2ccc(NC(=O)CCC(F)(F)F)cc2CC1=O ?
GSIS activator: inactive; Ecoli rRNA inh: inactive; miR-122 sensor: inactive; Cneo AK release: inactive; F508del corr: inactive

Results for CCOC(=O)NCc1ccc2[nH]c(C)cc2c1 ?
GSIS activator: inactive; Ecoli rRNA inh: inactive; miR-122 sensor: inactive; Cneo AK release: 136; F508del corr: inactive

How did CC(=O)c1cccc(Nc2nc(-c3ccccc3)nc3ccccc23)c1 do in these assays?
GSIS activator: inactive; Ecoli rRNA inh: inactive; HIV Env fusion: inactive; miR-122 sensor: inactive; Cneo AK release: inactive; F508del corr: inactive

How did O=C(CCc1ccccc1)NNC(=O)COc1ccccc1Cl do in these assays?
GSIS activator: 137; Ecoli rRNA inh: inactive; HIV Env fusion: inactive; Cneo AK release: inactive; F508del corr: inactive

How did CN(C[C@H](Cc1ccccc1)N(C[C@H](CC1CCCCC1)N(CCc1ccccc1)N=O)N=O)N=O do in these assays?
GSIS activator: inactive; Ecoli rRNA inh: inactive; HIV Env fusion: 67; Cneo AK release: inactive; F508del corr: inactive

What do the screens show for `COc1ccccc1C(=O)Nc1ccc2c(c1)C(=O)N(C)[C@H]1CC[C@H](CC(=O)NCc3ccc(Cl)c(Cl)c3)O[C@H]1CO2`?
GSIS activator: inactive; Ecoli rRNA inh: inactive; miR-122 sensor: 308[16.7 µM]; Cneo AK release: inactive; F508del corr: inactive

Results for Cc1ccccc1-c1ccc2c(c1)O[C@H](CN(C)Cc1ccc(C(=O)O)cc1)[C@@H](C)CN([C@@H](C)CO)S2(=O)=O ?
GSIS activator: inactive; Ecoli rRNA inh: inactive; miR-122 sensor: inactive; Cneo AK release: inactive; F508del corr: inactive

Results for C[C@H]1CN(C)C(=O)c2cccc([N+](=O)[O-])c2O[C@@H]1CN(C)C(=O)OC(C)(C)C ?
GSIS activator: inactive; Ecoli rRNA inh: inactive

How did COc1cc2c3c([nH]c2cc1F)C(=O)NCC3 do in these assays?
GSIS activator: inactive; Ecoli rRNA inh: inactive; HIV Env fusion: 59; Cneo AK release: inactive; F508del corr: inactive

What do the screens show for `CC(=O)C1=C(C)N(Cc2ccc(Cl)cc2)C(=S)NC1c1cccc(Br)c1` (centres undefined)?
GSIS activator: inactive; Ecoli rRNA inh: inactive; HIV Env fusion: 70; F508del corr: inactive

Compound activity deposited in PubChem by Broad Institute.
